Screening data from PubChem BioAssay.
Shown are actives, neighbours in structure and some others; about 4.3% of the full set was active somewhere.
TAAR1 antagonist: human TAAR1 antagonists, primary screen, Fluo-8 calcium fluorescence, CHO RD-HGA16 cells | AID 624466, 2012 | antagonist | Trace amine-associated receptor 1 (Homo sapiens), Q96RJ0 | 360,000 compounds, 1.5% hits | inhibition, % at 3 µM;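 active = inhibition above a per-plate cutoff, the mean inhibition of test compounds on that plate plus 3 SD, cut at about 49% in these data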
Target sequence (Q96RJ0 whole entry, looked up): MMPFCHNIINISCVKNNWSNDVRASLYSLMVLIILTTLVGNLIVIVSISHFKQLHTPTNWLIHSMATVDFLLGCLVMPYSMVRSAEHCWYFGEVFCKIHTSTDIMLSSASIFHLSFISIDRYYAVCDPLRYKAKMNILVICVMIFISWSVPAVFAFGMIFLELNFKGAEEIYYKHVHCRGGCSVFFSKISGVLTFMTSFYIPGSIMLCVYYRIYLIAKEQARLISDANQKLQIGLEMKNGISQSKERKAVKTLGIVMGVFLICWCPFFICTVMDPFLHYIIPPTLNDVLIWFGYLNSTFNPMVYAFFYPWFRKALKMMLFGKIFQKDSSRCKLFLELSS
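Assay system: CHO-derived RD-HGA16 cells stably expressing human TAAR1 plus Gα16. Timing: 140 s kinetic read after compound, 140 s after agonist. Technique: kinetic Fluo-8 calcium fluorescence measurement. Measure: % inhibition of agonist calcium response.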
OX1R antag-1: OX1R (HCRTR1) antagonists, primary screen, fluorescence, CHO/OX1R cells, Fluo-8 calcium, orexin A; Orexin/Hypocretin receptor type 1 (Homo sapiens), O43613; Fluo-8 calcium fluorescence; inhibition, % at 5 µM; 330,000 compounds, 0.43% hits;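 active = inhibition above its plate's threshold, mean inhibition of all tested compounds on the plate plus 3 SD, cut at about 37% in these data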
OX1R antag-2: antagonists of human orexin 1 receptor (OX1R) | 330,000 compounds, 1.8% hits | Orexin/Hypocretin receptor type 1 (Homo sapiens), O43613 | AID 485270, 2010 | OX1R-expressing cells, FRET antagonist read-out | inhibition, % at 6.6 µM; in the data active = inhibition mostly above about 38%, no sharp cut-off; inactive = mostly below about 40%
CHO parental Ca: ATP-evoked calcium signal inhibitors, parental CHO, primary screen, counter-screen for OX1R antagonist project, cell-based, fluorescence, Fluo-8 calcium dye | parental CHO-K1, ATP-induced calcium, Fluo-8 fluorescence | inhibition, % at 5.6 µM | 330,000 compounds, 0.63% hits | AID 463079, 2010;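 active = inhibition above that plate's mean sample inhibition plus 3 SD, cut at about 26% in these data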
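Assay system: parental CHO cells; Read-out basis: percent inhibition of ATP-evoked calcium rise, normalized to controls; Benchmarks: ATP and no-ATP DMSO wells; Compound dosing: single nominal dose of 5.6 µM per compound; Signal: Fluo-8 calcium dye fluorescence; Also added: ATP as calcium-mobilizing challenge; Repeats: singlicate.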
TAAR1 agonist: human TAAR1 agonists, primary screen, Fluo-8 calcium fluorescence, CHO RD-HGA16 cells; activation, % at 3 µM; vehicle wells 0%, saturating PEA agonist 100%; AID 624467, 2012; 360,000 compounds, 0.99% hits;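 active = activation above the mean activation of all test compounds in the run plus 3 SD, cut at about 38% in these data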
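Repeats: no replicates (n 1) | Material: CHO-derived RD-HGA16 cells with stable Gα16 and human TAAR1 | Technique: Kinetic Fluo-8 calcium fluorescence | Schedule: 17-24 h seeding, 75 min 37 °C dye, 30 min RT | Evaluation: % activation from peak over basal fluorescence ratio, DMSO-to-PEA scaled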
GalR3 antag: GalR3 antagonists in HEK293 cells, primary screen, cell-based, fluorescence readout; Galanin receptor type 3 (Homo sapiens), O60755; HEK293 GalR3-CNG cAMP membrane potential fluorescence; galR3 body fused to GalR1 C-terminus; inhibition, % at 3 µM; 360,000 compounds, 0.44% hits; AID 651719, 2012;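 active = inhibition above the screen-wide average plus 3 SD, cut at about 13% in these data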;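 note: forskolin and galanin both at EC90 stimulate the cells; cAMP rise reported by CNG channel membrane potential dye signal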
Target sequence (O60755 1-299 limits assumed): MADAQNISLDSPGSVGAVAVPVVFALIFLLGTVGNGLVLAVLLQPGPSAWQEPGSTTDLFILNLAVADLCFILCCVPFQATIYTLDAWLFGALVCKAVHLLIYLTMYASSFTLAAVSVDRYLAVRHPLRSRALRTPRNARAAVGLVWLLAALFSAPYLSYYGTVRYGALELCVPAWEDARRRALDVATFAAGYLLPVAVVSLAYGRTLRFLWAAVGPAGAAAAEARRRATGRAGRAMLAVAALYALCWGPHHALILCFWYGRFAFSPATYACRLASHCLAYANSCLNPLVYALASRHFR
OX1R Ca confirm: OX1R (HCRTR1) antagonists, confirmation, fluorescence, CHO/OX1R cells, Fluo-8 calcium, orexin A; shares compounds with OX1R antag-1; orexin A calcium Fluo-8 fluorescence; inhibition, % at 5 µM; 1,100 compounds, 38% hits; in the data active = inhibition above about 29%
CHO Ca counter: ATP-evoked calcium inhibition in parental CHO, counter-screen for OX1R antagonist project, cell-based, fluorescence, CHO-K1, triplicate; shares compounds with OX1R antag-1; ATP-induced calcium, Fluo-8 fluorescence; inhibition, % at 5.6 µM; 1,100 compounds, 9.3% hits;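 active = inhibition above a per-plate limit, the mean inhibition of that plate's test compounds plus 3 SD, cut at about 25% in these data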
OX1R HTRF confirm: OX1R (HCRTR1) antagonists, confirmation, cell-based, HTRF. shares compounds with OX1R antag-2. OX1R-expressing cells, HTRF antagonist assay. inhibition, % at 6.6 µM. 1,800 compounds, 49% hits; in the data active = inhibition above about 55%;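 note: CHO cells expressing OX1R stimulated with orexin A at about EC80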
CHO-K1 HTRF: signal inhibition in parental CHO-K1 cells, counter-screen for OX1R antagonist project, cell-based, HTRF | shares compounds with OX1R antag-2 | HTRF counterscreen | inhibition, % at 6.6 µM | 1,800 compounds, 48% hits | AID 493232, 2011; in the data active = inhibition above about 17%
Numbers stand for hits; - = inactive; . = no result given.

SMILES	TAAR1 antagonist	OX1R antag-1	OX1R antag-2	CHO parental Ca	TAAR1 agonist	GalR3 antag	OX1R Ca confirm	CHO Ca counter	OX1R HTRF confirm	CHO-K1 HTRF
S=C(Nc1ccc2nsnc2c1)NC1CCCCC1	-	-	-	-	-	-	.	.	.	.
Cc1ccc2[nH]c(=O)c(CN(Cc3ccccc3)Cc3nnnn3C3CCCC3)cc2c1	-	-	-	-	-	-	.	.	.	.
O=S(=O)(c1ccc2c(c1)C(O)c1ccccc1CC2)C(F)(F)F (stereo not drawn)	-	52	34	-	-	-	-	-	-	-
CCN(CC)C(=O)C1c2ccccc2Oc2ccccc21	-	-	-	-	-	-	-	-	.	.
Cc1ccc(-c2csc3ncnc(N4CCN(Cc5ccccc5)CC4)c23)cc1	-	-	-	-	-	-	.	.	.	.
CCCOc1ccc(/C=N/NC(=O)CN(c2ccc(OCC)cc2)S(C)(=O)=O)cc1	-	-	-	-	-	-	.	.	.	.
CC1CCN(C(=O)C2CCN(c3ncnc4c3nc3n4CCCCC3)CC2)CC1	-	-	-	-	-	-	.	.	.	.
COc1cccc(NC(=O)CN(c2ccccc2OC)S(=O)(=O)c2cccs2)c1	-	-	-	-	-	-	-	-	.	.
O=C(C(=O)N1CCN(C(=O)c2cc(C(F)(F)F)cc(C(F)(F)F)c2)CC1)c1cccc(C(F)(F)F)c1	-	.	.	.	-	-	.	.	.	.
COCCNC(=O)C(c1ccc(C)cc1)N(Cc1ccccc1)C(=O)CCC(=O)Nc1ccccn1 (stereo not drawn)	-	-	72	-	-	-	40	-	88	-
COC(=O)Cn1c(=O)c2c(nc3n2CC(C)CN3Cc2ccccc2)n(C)c1=O (stereo not drawn)	-	-	-	-	-	-	-	-	.	.
N#Cc1c(=O)c2nc(NCCCO)ncc2n2c(=O)c3ccccc3[nH]c12	-	-	-	-	-	-	.	.	.	.
COC(=O)c1ccccc1NC(=O)CSc1nc(O)cc(=O)n1C1CCCC1	-	-	78	-	-	-	50	-	88	-
Cc1ccc2cc(NC(=O)C3(C)CCN(C)C3)ccc2n1 (stereo not drawn)	-	.	.	.	-	-	.	.	.	.
O=C(c1cccs1)N1CCN(c2ccc([N+](=O)[O-])cc2F)CC1	-	-	-	-	-	-	.	.	.	.
Cc1cccc(NC(=O)[C@@H]2CCCN2S(=O)(=O)c2ccc(Cl)cc2)c1	-	74	91	-	-	-	55	-	89	-
Cc1ccccc1NC(=O)C1CCCN1S(=O)(=O)c1ccccc1C(F)(F)F (stereo not drawn)	-	66	81	-	-	-	55	-	94	-
O=C(NCc1ccncc1)C(=O)N/N=C/c1ccc(OCc2ccccc2)cc1	-	-	-	-	-	-	.	.	.	.
CN(CC(=O)Nc1nc2ccccc2s1)S(=O)(=O)c1ccc(Br)cc1	-	69	48	-	-	-	-	-	-	-
N#Cc1ccccc1NC(=O)CSC1=Nc2ccccc2C2CC=NN12 (stereo not drawn)	-	-	85	-	-	-	-	-	-	-
COc1ccc(N(CC(=O)NCCc2ccc(C)cc2)S(=O)(=O)c2c(C)noc2C)cc1	-	-	55	-	-	-	34	-	84	-
Cc1cc(NC(=O)CCC(=O)N(Cc2cccs2)C(C(=O)NC2CCCC2)c2ccccc2)no1 (stereo not drawn)	-	51	92	-	-	-	44	-	93	-
Cc1cccc(/C=N/NC(=O)c2cc3c(s2)-c2ccccc2CC3)c1	-	81	87	-	-	-	92	-	85	-
CCCc1cc(CN(C)C(=O)CC2C(=O)NCCN2Cc2ccccc2C)[nH]n1 (stereo not drawn)	-	-	-	-	-	-	.	.	.	.
CCN(CC(=O)Nc1cccc(S(=O)(=O)N(C)c2ccccc2)c1)Cc1ccccc1	-	77	28	-	-	-	-	-	-	-
SMILES	TAAR1 antagonist	OX1R antag-1	OX1R antag-2	CHO parental Ca	TAAR1 agonist	GalR3 antag	OX1R Ca confirm	CHO Ca counter	OX1R HTRF confirm	CHO-K1 HTRF
COC(=O)c1ccccc1NC(=O)CC(=O)Nc1ccccc1C(=O)OC	-	-	79	-	-	-	56	-	84	-
COc1ccc(-c2csc(NC(=O)c3cc(C)oc3C)n2)cc1OC	-	-	64	-	-	-	-	-	69	-
CN(Cc1c(C(=O)N/N=C/c2cccc(O)c2)nnn1-c1nonc1N)c1ccccc1	.	84	87	-	.	.	71	-	88	-
O=C(c1cccc(S(=O)(=O)NCc2ccccc2)c1)N1CCN(c2ccccc2Cl)CC1	-	.	.	.	-	-	.	.	.	.
CC(NS(=O)(=O)c1ccc(OCC(=O)Nc2cccc([N+](=O)[O-])c2)cc1)c1ccccc1 (stereo not drawn)	60	54	66	-	-	-	60	-	69	-
CC1CCCC(NC(=O)CSc2nnc(-c3cccnc3)o2)C1C (stereo not drawn)	-	.	.	.	-	-	.	.	.	.
C=CCNc1oc(-c2cccc3ccccc23)nc1C#N	-	43	69	-	-	-	-	-	55	-
COCCNC(=O)C(c1ccc(C)cc1)N(Cc1cccs1)C(=O)CCC(=O)Nc1ccccn1 (stereo not drawn)	-	-	75	-	-	-	-	-	82	-
Cc1ccccc1N(CC(=O)NC1CCCC1)C(=O)c1oc(C(C)(C)C)cc1C	.	-	93	-	.	.	57	-	86	-
CC(=O)[C@@]1(O)CC[C@H]2[C@@H]3CCC4=CC(=O)CC[C@]4(C)[C@H]3[C@@H](O)C[C@@]21C	-	-	-	-	-	-	.	.	.	.
CCn1c(N)c(C(=O)Nc2ccccc2C(=O)OC)sc1=S	-	-	83	-	-	-	42	-	86	-
